Results reported in ChEMBL document CHEMBL4431393, “Polar Recognition Group Study of Keap1-Nrf2 Protein-Protein Interaction Inhibitors” (ACS Med Chem Lett, 2016).
In brackets after ≈: the same amount, converted by molar mass.

Experiments:
[1] = Intrinsic solubility of the compound at pH 7.4 by potentiometric acid-base titration method; format: physicochemical; settings: buffer, read-out: Intrinsic_solubility
[2] = Dissociation constant, pKa of the compound by Avdeef-Bucher potentiometric titration method; format: physicochemical
[3] = Permeability of the compound at pH 7.4 by PAMPA method; format: ADME; settings: read-out: permeability
Procedure, shortened: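 Effective permeability coefficients (Pe) were determined by a standard parallel artificial membrane permeability assay run on an automated PAMPA instrument. This reads out passive transcellular diffusion.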

Keap1/Nrf2 = Keap1/Nrf2 (Homo sapiens, UniProt Q14145); assay: Inhibition of Keap1 Kelch domain/FITC-9mer Nrf2 (unknown origin) interaction after 30 mins by fluorescence polarization assay; format: protein assay
[4] = Partition coefficient, logD of the compound at pH 7.4 by Avdeef-Bucher potentiometric titration method; format: physicochemical; settings: octanol/water

Keap1/Nrf2, sequence (Q16236 whole entry, the tested form may be a part): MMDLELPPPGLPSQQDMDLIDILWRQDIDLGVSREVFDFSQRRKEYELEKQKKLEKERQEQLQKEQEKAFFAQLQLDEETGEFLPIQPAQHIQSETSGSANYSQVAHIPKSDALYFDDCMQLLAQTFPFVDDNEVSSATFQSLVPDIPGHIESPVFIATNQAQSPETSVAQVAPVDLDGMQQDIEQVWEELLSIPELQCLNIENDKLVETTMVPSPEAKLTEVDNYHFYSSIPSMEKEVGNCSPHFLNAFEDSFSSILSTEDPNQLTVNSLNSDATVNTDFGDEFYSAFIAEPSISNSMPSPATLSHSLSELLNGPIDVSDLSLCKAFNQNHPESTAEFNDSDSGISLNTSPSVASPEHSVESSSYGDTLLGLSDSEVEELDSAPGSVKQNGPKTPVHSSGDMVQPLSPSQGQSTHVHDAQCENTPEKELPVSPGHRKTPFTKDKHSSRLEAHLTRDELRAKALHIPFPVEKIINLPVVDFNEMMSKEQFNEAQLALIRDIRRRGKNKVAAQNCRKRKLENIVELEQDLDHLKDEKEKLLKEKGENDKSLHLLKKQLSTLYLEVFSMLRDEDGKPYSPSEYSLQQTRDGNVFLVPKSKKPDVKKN
Keap1/Nrf2, sequence (Q14145 whole entry, the tested form may be a part): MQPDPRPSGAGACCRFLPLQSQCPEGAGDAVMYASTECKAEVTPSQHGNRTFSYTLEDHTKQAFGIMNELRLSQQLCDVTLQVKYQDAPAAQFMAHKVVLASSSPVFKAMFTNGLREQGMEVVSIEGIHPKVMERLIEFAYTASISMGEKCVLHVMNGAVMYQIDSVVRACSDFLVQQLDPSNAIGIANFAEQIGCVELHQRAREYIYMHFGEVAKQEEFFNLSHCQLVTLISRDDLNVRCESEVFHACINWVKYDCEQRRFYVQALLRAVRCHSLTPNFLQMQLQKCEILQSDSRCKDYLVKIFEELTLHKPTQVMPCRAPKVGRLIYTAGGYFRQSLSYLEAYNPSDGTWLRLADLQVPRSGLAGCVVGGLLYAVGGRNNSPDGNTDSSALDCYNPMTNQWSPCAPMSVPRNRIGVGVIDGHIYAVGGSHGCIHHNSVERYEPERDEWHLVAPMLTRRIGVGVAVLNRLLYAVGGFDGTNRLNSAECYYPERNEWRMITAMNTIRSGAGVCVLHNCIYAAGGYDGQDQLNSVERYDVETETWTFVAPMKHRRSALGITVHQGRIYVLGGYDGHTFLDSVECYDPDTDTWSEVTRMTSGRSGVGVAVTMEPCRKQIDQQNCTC

| solubility [1] [µg/mL] | pKa [2] | Papp [3] [×10⁻⁶ cm/s] | IC50 (Keap1/Nrf2) [µM] | logD [4] | SMILES |
| --- | --- | --- | --- | --- | --- |
| 5000 (≈ 7480 µM) | 4.79 | 0.265 | – | – | CC(=O)Nc1ccc(S(=O)(=O)N(CC(=O)O)c2ccc(N(CC(=O)O)S(=O)(=O)c3ccc(NC(C)=O)cc3)c3ccccc23)cc1 |
| 942 (≈ 1350 µM) | 8.12 | – | 2.6 | 2.87 | CC(=O)Nc1ccc(S(=O)(=O)N(CC(=O)NO)c2ccc(N(CC(=O)NO)S(=O)(=O)c3ccc(NC(C)=O)cc3)c3ccccc23)cc1 |
| 14.1 (≈ 22.4 µM) | 10.5 | – | > 50 | 4.65 | CC(=O)Nc1ccc(S(=O)(=O)N(CC#N)c2ccc(N(CC#N)S(=O)(=O)c3ccc(NC(C)=O)cc3)c3ccccc23)cc1 |
| 698 (≈ 976 µM) | 9.67 | – | 0.609 | 3.01 | CC(=O)Nc1ccc(S(=O)(=O)N(Cc2c[nH]nn2)c2ccc(N(Cc3c[nH]nn3)S(=O)(=O)c3ccc(NC(C)=O)cc3)c3ccccc23)cc1 |
| 655 (≈ 1020 µM) | 10.8 | – | > 50 | 2.99 | CC(=O)Nc1ccc(S(=O)(=O)N(CCO)c2ccc(N(CCO)S(=O)(=O)c3ccc(NC(C)=O)cc3)c3ccccc23)cc1 |
| 3500 (≈ 4880 µM) | 5.12 | 42.3 | – | 2.31 | CC(=O)Nc1ccc(S(=O)(=O)N(Cc2nn[nH]n2)c2ccc(N(Cc3nn[nH]n3)S(=O)(=O)c3ccc(NC(C)=O)cc3)c3ccccc23)cc1 |
| 36.4 (≈ 52.2 µM) | 10.5 | – | > 50 | 3.91 | COC(=O)CN(c1ccc(N(CC(=O)OC)S(=O)(=O)c2ccc(NC(C)=O)cc2)c2ccccc12)S(=O)(=O)c1ccc(NC(C)=O)cc1 |
| 11.2 (≈ 17.8 µM) | 10.7 | – | > 50 | 4.75 | C#CCN(c1ccc(N(CC#C)S(=O)(=O)c2ccc(NC(C)=O)cc2)c2ccccc12)S(=O)(=O)c1ccc(NC(C)=O)cc1 |
| 388 (≈ 583 µM) | 9.8 | – | > 50 | 3.21 | CC(=O)Nc1ccc(S(=O)(=O)N(CC(N)=O)c2ccc(N(CC(N)=O)S(=O)(=O)c3ccc(NC(C)=O)cc3)c3ccccc23)cc1 |
